Experimental findings from ChEMBL document CHEMBL4680268, “Pharmacomodulations of the benzoyl-thiosemicarbazide scaffold reveal antimicrobial agents targeting d-alanyl-d-alanine ligase in bacterio” (Eur J Med Chem, 2020) are described below.

Structures are written as SMILES. In brackets after ≈: the same amount, converted by molar mass. Activity calls are given as the source filed them. No cut-off for these calls is given here.

Data set [1] concerns Staphylococcus aureus. Put plainly: Bacteriostatic activity against Staphylococcus aureus ATCC 25923 assessed as reduction in bacterial growth at 1 and 2 times MIC measured upto 24 hrs by time kill assay. Format: functional, organism-based. Conditions: time hrs <=24. The gist of the method: (§1)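 S. aureus ATCC 25923 grown overnight in CAMHB, pelleted, resuspended; compound added at 1, 2 or 5× MIC to give 10⁶ CFU/mL start with 5% DMSO (DMSO-only control). Sampled at 0, 5, 15, 30 min, 1, 2, 7, 24 h; 10-fold PBS dilutions plated on charcoal TSA, counted after 24 h at 37 °C. Bactericidal = ≥3-log₁₀ drop in 24 h; triplicate, mean ± SD.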

Data set [2] concerns Staphylococcus aureus. As to the kind of experiment: Antibacterial activity against methicillin resistant and vancomycin intermediate resistant Staphylococcus aureus MU50 assessed as reduction in bacterial growth incubated for 18 to 24 hrs by broth microdilution method. Conditions: time 18-24 hrs. Format: functional. Summed up:
(§2)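 Broth microdilution in cation-adjusted Mueller-Hinton broth per CLSI; inoculum 10⁶ bacteria/mL. Two-fold serial dilutions, compound in broth with 5% DMSO mixed 1:1 with bacterial suspension, giving 2.5% DMSO final. Top concentration 0.1, 0.4 or 0.8 mM depending on solubility. Incubated 18–24 h at 37 °C. MIC = lowest concentration preventing visible growth.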
Background: Broth dilution looks for growth in wells or tubes with falling amounts of substance.

For data set [3], the system named is Cell membrane. Put plainly: Disruption of bacterial cell membrane in Staphylococcus aureus ATCC 25923 assessed as increase in PI uptake by measuring increase in fluorescence intensity at 5 times MIC measured every 10 mins for 2 hrs by PI dye based spectrophotometry. Summed up:
(§3)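 Mid-log S. aureus ATCC 25923 (grown in MHB from OD₆₀₀ 0.05) washed into BET buffer (pH 7.5) at 1.11×10⁶ CFU/mL with 12 nM propidium iodide; compound at 1, 2, 5× MIC, 5% DMSO final. SDS 0.5% positive, buffer negative control. Fluorescence (ex 532/em 620 nm) read in the dark every 10 min for 2 h; triplicate.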

For data set [4], the system named is Staphylococcus aureus. Put plainly: Inhibition of Ddl in Staphylococcus aureus ATCC 25923 assessed as increase in D-Ala/D-Ala-D-Ala ratio at 2 times MIC incubated for 30 mins by UHPLC-MS/MS analysis. Summed up:
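Log-phase S. aureus ATCC 25923 in MHB with 5% DMSO (from OD₆₀₀ 0.05) treated with compound at 2× MIC for 0–30 min; untreated and D-cycloserine 2× MIC controls. Cells chilled, pelleted, washed in M9, lysed in ice-cold MeOH/H₂O/formic acid 80:20:0.1, supernatants derivatized with Marfey's reagent in triplicate; L-Ala, D-Ala, D-Ala-D-Ala quantified by UPLC-MS/MS.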

Data set [5] relates to Staphylococcus aureus. Put plainly: Antibacterial activity against Staphylococcus aureus ATCC 25923 assessed as reduction in bacterial growth incubated for 18 to 24 hrs by broth microdilution method. In kind it is functional. To be noted: time 18-24 hrs.
Data set [6] deals with Escherichia coli. As to the kind of experiment: Antibacterial activity against Escherichia coli ATCC 25922 assessed as reduction in bacterial growth incubated for 18 to 24 hrs by broth microdilution method. Format: functional, organism-based. To be noted: time 18-24 hrs. The gist of the method: (§4)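 Microdilution in cation-adjusted Mueller-Hinton broth per CLSI; two-fold compound series in CAMHB with 5% DMSO mixed 1:1 with bacterial suspension, giving 10⁶ bacteria/mL inoculum and 2.5% DMSO final. Top concentrations 0.1, 0.4 or 0.8 mM depending on solubility. Incubated 18–24 h at 37 °C; MIC read as lowest concentration preventing visible growth.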

A short description of data set [7]: Cytotoxicity against human THP-1 cells assessed as reduction in cell viability at 2 times MIC measured after 1 to 2 hrs by trypan blue exclusion assay. Format: cell-based. To be noted: time 1-2 hrs, read-out: INH. The gist of the method: (§5)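 Aliquots taken at 1, 2, 6, 24 h, mixed 1:1 with 0.4% Trypan blue for 5 min; percent blue-stained cells counted by light microscopy. DMSO control; triplicate, mean ± SD.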

Data set [8] has as its system Enterococcus faecalis. As to the kind of experiment: Antibacterial activity against vancomycin resistant Enterococcus faecalis BM4575 harboring VanE genotype, constitutive expression of Ddl and VanE D-Ala-D-Ser ligase assessed as reduction in bacterial growth incubated for 18 to 24 hrs by broth microdilution method. In kind it is functional. To be noted: time 18-24 hrs. The gist of the method: as §2

Data set [9] deals with Enterococcus faecalis. Put plainly: Antibacterial activity against vancomycin resistant Enterococcus faecalis JH2-2::C1 harboring constitutive expression of Ddl and vanB ligase assessed as reduction in bacterial growth incubated for 18 to 24 hrs by broth microdilution method. Format: functional. Conditions: time 18-24 hrs. Summed up: as §2
Data set [10] has as its system Cell membrane. As to the kind of experiment: Disruption of bacterial cell membrane in Staphylococcus aureus ATCC 25923 assessed as reduction in bacterial colonies at 5X MIC measured after 2 hrs by time-kill kinetics assay.
In data set [11] the test system is Enterococcus faecalis. Put plainly: Antibacterial activity against vancomycin resistant Enterococcus faecalis BM4390 harboring VanB mutant with inactive Ddl and constitutive expression of D-Ala-D-Lac assessed as reduction in bacterial growth incubated for 18 to 24 hrs by broth microdilution method. In kind it is functional. To be noted: time 18-24 hrs. The gist of the method:
as §2

The test system of data set [12] is Enterococcus faecalis. As to the kind of experiment: Antibacterial activity against Enterococcus faecalis ATCC 29212 assessed as reduction in bacterial growth incubated for 18 to 24 hrs by broth microdilution method. In kind it is functional. Conditions: time 18-24 hrs.
The subject of data set [13] is Staphylococcus aureus. Put plainly: Antibacterial activity against hospital-acquired methicillin/ciprofloxacin and moxifloxacin resistant Staphylococcus aureus SA481 assessed as reduction in bacterial growth incubated for 18 to 24 hrs by broth microdilution method. In kind it is functional. Conditions: time 18-24 hrs. Summed up: as §2
Data set [14] concerns Pseudomonas aeruginosa. Put plainly: Antibacterial activity against Pseudomonas aeruginosa PAO1 assessed as reduction in bacterial growth incubated for 18 to 24 hrs by broth microdilution method. To be noted: time 18-24 hrs. In kind it is functional, organism-based. The gist of the method:
as §4

Data set [15] can be described thus: Inhibition of recombinant Enterococcus faecalis C-terminal His6-tagged DdlB expressed in Escherichia coli LMG194 using D-Ala as substrate preincubated with enzyme for 30 mins followed by substrate addition and measured after 20 mins by malachite green based colorimetric analysis. The gist of the method:
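DdlB (20 mg/L) malachite green phosphate assay: enzyme, inhibitor and 500 µM ATP preincubated 30 min at 30 °C in Tris-HCl pH 7.4 buffer with MgCl₂, KCl and 10% DMSO, then 1 mM D-Ala for 20 min; A650 read. IC₅₀ from 11 concentrations, also run with 0.01% Triton X-100; mean ± SD of triplicates, n ≥ 2; EC₅₀ given where maximal inhibition stayed below 50%.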

For data set [16], the system named is Staphylococcus aureus. Put plainly: Bactericidal activity against Staphylococcus aureus ATCC 25923 assessed as reduction in bacterial growth at 5 times MIC measured after 24 hrs by time kill assay. Format: functional, organism-based. The gist of the method: as §1
The subject of data set [17] is THP-1. Put plainly: Cytotoxicity against human THP-1 cells assessed as reduction in cell viability at 1 times MIC measured after 1 to 2 hrs by trypan blue exclusion assay. Format: cell-based. Conditions: time 1-2 hrs. The gist of the method: as §5
Data set [18] deals with Staphylococcus aureus. Put plainly: Antibacterial activity against hospital-acquired vancomycin resistant Staphylococcus aureus VRS-1 assessed as reduction in bacterial growth incubated for 18 to 24 hrs by broth microdilution method. In kind it is functional. To be noted: time 18-24 hrs. The gist of the method: as §2
The subject of data set [19] is Staphylococcus aureus. As to the kind of experiment: Antibacterial activity against community-acquired methicillin and erythromycin resistant Staphylococcus aureus SA325 assessed as reduction in bacterial growth incubated for 18 to 24 hrs by broth microdilution method. In kind it is functional. To be noted: time 18-24 hrs. Summed up: as §2
Data set [20] deals with Staphylococcus aureus. As to the kind of experiment: Antibacterial activity against methicillin and linezolid resistant Staphylococcus aureus NRS119 assessed as reduction in bacterial growth incubated for 18 to 24 hrs by broth microdilution method. Format: functional. Conditions: time 18-24 hrs. The gist of the method:
as §2

The subject of data set [21] is THP-1. Put plainly: Cytotoxicity against human THP-1 cells assessed as reduction in cell viability at 1 times MIC measured after 6 hrs by trypan blue exclusion assay. In kind it is cell-based. Conditions: thp-1, 6 h. The gist of the method:
as §5

For data set [22], the system named is Klebsiella pneumoniae. As to the kind of experiment: Antibacterial activity against Klebsiella pneumoniae ATCC700603 assessed as reduction in bacterial growth incubated for 18 to 24 hrs by broth microdilution method. To be noted: 700603, time 18-24 hrs. Format: functional, organism-based. The gist of the method: as §4
The subject of data set [23] is THP-1. As to the kind of experiment: Cytotoxicity against human THP-1 cells assessed as reduction in cell viability at 2 to 5 times MIC measured after 6 hrs by trypan blue exclusion assay. In kind it is cell-based. Conditions: thp-1, 6 h. Summed up:
as §5

The nature of data set [24]: Inhibition of Ddl in Streptococcus faecalis ATCC 8043 using D-[1-14C]-alanine as substrate preincubated with enzyme for 40 mins followed by substrate and addition and measured after 30 mins by TLC analysis. The arrangement: species or system Enterococcus faecalis.
The subject of data set [25] is Cell membrane. Put plainly: Disruption of bacterial cell membrane in Staphylococcus aureus ATCC 25923 assessed as increase in PI uptake at 5 times MIC measured every 10 mins for 1 hr by PI dye based spectrophotometry. The gist of the method: as §3
Data set [26] can be described thus: Solubility of the compound in 1% DMSO at 5XMIC against Staphylococcus aureus ATCC 25923. Format: physicochemical.
In data set [27] the test system is Staphylococcus aureus. Put plainly: Bactericidal activity against Staphylococcus aureus ATCC 25923 assessed as reduction in bacterial growth at 5 times MIC measured after 7 hrs by time kill assay. Format: functional, organism-based. The gist of the method: as §1

Broadly, the MIC is the lowest concentration found to suppress growth. The term IC50 denotes the concentration at which inhibition is half-maximal. Take `Oc1ccccc1/C=N/NC(=S)Nc1ccc(Cl)c(Cl)c1`: the outcome in [1] and in data set [16] was Active. For the same compound, the MIC was 25 µM (≈ 8.51 µg/mL) in data set [2]; 12.5 µM (≈ 4.25 µg/mL) in data set [5]; 6.25 µM (≈ 2.13 µg/mL) in [8]; 3.12 µM (≈ 1.06 µg/mL) in [9]; 6.25 µM (≈ 2.13 µg/mL) in data set [11]; 12.5 µM (≈ 4.25 µg/mL) in data set [12]. Also, the minimal inhibitory concentration (MIC) in data set [13] stood at 25 µM (≈ 8.51 µg/mL); in data set [18] it was 12.5 µM (≈ 4.25 µg/mL); in data set [19], 25 µM (≈ 8.51 µg/mL); in data set [20], 12.5 µM (≈ 4.25 µg/mL). Further, the Activity in data set [3] is 15 RFU; in data set [10], less than 1 log10CFU/ml; in data set [17] it was “Non-Toxic”; in data set [21], “Non-Toxic”; in [23], “Toxic”. In addition, in [4], the inhibition entry was “Active”. In addition, the result in data set [6], in data set [14] and in data set [22] was inactive. Also, in [7], the cytotoxicity at 2 x MIC was 5%. In data set [15], the IC50 was 1.48 µM.
By Ki is commonly meant a dissociation constant, usually derived from enzyme kinetics or from competition with a known ligand. Low values mean tighter binding, high ones weaker binding. In [24], `C[C@@H](CP(=O)(O)[C@@H](C)N)C(=O)O` registered a Ki of 4 µM.
With `Oc1ccccc1-c1n[nH]c(=S)n1-c1ccc(Cl)c(Cl)c1`, the result in [25], in [1] and in data set [27] was Active. For the same compound, the solubility entry in [26] is “Insoluble”. Further, the MIC is 400 µM (≈ 135 µg/mL) in data set [2]; 400 µM (≈ 135 µg/mL) in data set [5]; 400 µM (≈ 135 µg/mL) in data set [8]; 400 µM (≈ 135 µg/mL) in data set [9]; greater than 800 µM in data set [11]; 400 µM (≈ 135 µg/mL) in data set [12]. Further, the MIC in data set [13] came to 800 µM (≈ 271 µg/mL); in [18], 400 µM (≈ 135 µg/mL); in data set [19], 400 µM (≈ 135 µg/mL); in data set [20], 400 µM (≈ 135 µg/mL). In addition, in [4], the inhibition result was “Active”. Also, the result in data set [6], in data set [14] and in data set [22] was inactive. Also, in data set [7], the cytotoxicity at 2 x MIC amounted to 5%. Moreover, the Activity in data set [10] is 2 log10CFU/ml; in data set [17] it was “Non-Toxic”. For the same compound, the IC50 in data set [15] was 299 µM.
